Laboratory results as given in PubChem BioAssay AID492976 (The Scripps Research Institute Molecular Screening Center, 2010).
Calls of active or inactive are those of the source.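 Rule for the calls: active = inhibition of 35% or more of the parasite aminopeptidase activity in malaria cell lysate; inactive = inhibition below 35%.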

Biological target: Aminopeptidase N (Plasmodium falciparum (isolate 3D7)) (UniProt O96935)
Assay: M1 aminopeptidase activity inhibition, P. falciparum lysate – cell lysate, fluorescence, malaria cell lysate, powder samples, late-stage follow-up (AID 492976)
Details: H-Arg-NHMec fluorogenic substrate, at 5 µM, stronger effect = higher value
Procedure, shortened: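 Probe or stimulus – 50 µM H-Arg-NHMec · Test system – P. falciparum cell lysate · Amount – 10 µg/mL lysate · Technique – fluorescence 370/460 nm, read each minute · Controls – no-compound wells and no-lysate wells · Timing – 10 min preincubation, 30 min reading · Measure – % inhibition vs control wells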

Sequence of Aminopeptidase N (Plasmodium falciparum (isolate 3D7)) (O96935 whole entry, looked up): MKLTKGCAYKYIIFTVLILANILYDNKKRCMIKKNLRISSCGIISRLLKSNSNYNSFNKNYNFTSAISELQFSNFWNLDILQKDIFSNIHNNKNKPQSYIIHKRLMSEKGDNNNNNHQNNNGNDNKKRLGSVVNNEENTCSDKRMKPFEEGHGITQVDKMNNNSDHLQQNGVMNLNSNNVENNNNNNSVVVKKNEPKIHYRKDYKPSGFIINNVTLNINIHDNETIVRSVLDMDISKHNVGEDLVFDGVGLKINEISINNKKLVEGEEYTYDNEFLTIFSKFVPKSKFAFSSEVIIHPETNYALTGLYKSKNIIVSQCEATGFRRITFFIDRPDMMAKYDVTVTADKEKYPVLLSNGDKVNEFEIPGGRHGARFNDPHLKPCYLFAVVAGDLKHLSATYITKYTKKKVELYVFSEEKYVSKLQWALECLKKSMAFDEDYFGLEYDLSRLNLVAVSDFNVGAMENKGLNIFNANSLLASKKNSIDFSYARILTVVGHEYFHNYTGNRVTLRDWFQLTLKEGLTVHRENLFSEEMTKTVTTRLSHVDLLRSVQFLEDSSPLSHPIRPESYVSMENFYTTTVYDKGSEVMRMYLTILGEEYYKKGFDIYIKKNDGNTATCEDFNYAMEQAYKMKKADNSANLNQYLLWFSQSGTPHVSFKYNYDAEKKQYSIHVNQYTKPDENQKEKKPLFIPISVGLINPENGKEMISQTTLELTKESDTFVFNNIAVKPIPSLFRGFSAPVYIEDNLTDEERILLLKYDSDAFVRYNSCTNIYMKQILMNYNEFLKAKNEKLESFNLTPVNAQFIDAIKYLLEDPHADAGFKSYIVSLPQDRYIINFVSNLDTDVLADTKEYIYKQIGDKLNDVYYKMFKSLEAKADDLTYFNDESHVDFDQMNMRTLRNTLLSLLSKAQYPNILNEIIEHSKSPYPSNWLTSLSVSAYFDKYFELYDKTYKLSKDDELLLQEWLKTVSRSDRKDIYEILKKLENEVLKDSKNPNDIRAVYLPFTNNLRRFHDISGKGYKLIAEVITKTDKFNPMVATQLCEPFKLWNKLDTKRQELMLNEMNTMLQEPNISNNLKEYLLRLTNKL

O=C(NCc1ccco1)C1CCCN(S(=O)(=O)c2cccc3nonc23)C1 (stereo not drawn)
inhibition: 0% (inactive)

O=C(O)CCC(=O)N1N=C(c2c(-c3ccccc3)c3cc(Cl)ccc3[nH]c2=O)CC1c1cccs1 (stereo not drawn)
inhibition: 3% (inactive)

COc1ccccc1-c1nc2ccccc2c(=O)n1NC(=O)c1cccs1
inhibition: 0% (inactive)

O=C(NCc1cccc(F)c1)C1CCN(S(=O)(=O)Cc2ccccc2)CC1
inhibition: 35%

O=C1N=c2ccccc2=C1c1sc(=S)n(NC(=O)c2ccccc2)c1O
inhibition: 0% (inactive)

O=C(Nn1c(C2CCC2)nc2ccccc2c1=O)c1cccs1
inhibition: 0% (inactive)

O=C(O)CCC(=O)N1N=C(c2c(-c3ccccc3)c3cc(Cl)ccc3[nH]c2=O)CC1c1ccco1 (stereo not drawn)
inhibition: 2% (inactive)

COc1ccc(C2CC(c3c(-c4ccccc4)c4cc(Cl)ccc4[nH]c3=O)=NN2C(=O)CCC(=O)O)cc1 (stereo not drawn)
inhibition: 0% (inactive)

O=C1/C(=C/c2cccs2)SC(=S)N1NS(=O)(=O)c1ccccc1
inhibition: 0% (inactive)

O=C(NCCC1=CCCCC1)C1CCN(S(=O)(=O)c2ccc(Br)s2)CC1
inhibition: 13% (inactive)

O=C1N=c2ccccc2=C1c1sc(=S)n(NC(=O)c2cccc(O)c2)c1O
inhibition: 17% (inactive)

COc1ccc(OC)c(/C=C2\SC(=S)N(C(C(=O)O)c3ccccc3)C2=O)c1 (stereo not drawn)
inhibition: 0% (inactive)

CC(=O)N1N=C(c2c(O)n(C)c(=O)n(C)c2=O)CC1c1ccccc1 (stereo not drawn)
inhibition: 0% (inactive)
